Drawing on ChEMBL document CHEMBL4808214, “Structure-activity relationship studies in substituted sulfamoyl benzamidothiazoles that prolong NF-κB activation” (Bioorg Med Chem, 2021), this text covers Activity for 61 compounds.

Data set [1] concerns the target Nuclear factor NF-kappa-B complex (Homo sapiens) (UniProt Q00653+P19838+Q04206). Put plainly: Activation of NF-kappaB in human THP1-Blue NF-kappaB cells co-expressing NFkappaB-inducible SEAP assessed as increase in SEAP activity at 5 uM measured after 20 hrs by quanti-blue based colorimetric assay relative to control. In kind it is cell-based. Particulars: filed as activator. Summed up:
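THP1-Blue NF-κB reporter cells plated at 10^5/well in RPMI with 10% FBS, penicillin/streptomycin and Normocin. Compound added at 5 μM final (0.5% DMSO), then incubated 20 h. Secreted SEAP in the supernatant was read colorimetrically with QuantiBlue at 630 nm. Two-point normalization set vehicle (0.5% DMSO) as 100% and a reference activator as 200%.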

Another data set concerns THP-1. Description: Cytotoxicity against human THP-1 cells assessed as cell viability at 5 uM measured after 18 hrs by MTT assay relative to control. The settings on record: thp-1, 18 h. The class given is cell-based. Summed up:
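THP-1 cells were plated at 10^5/well in RPMI with 10% FBS and penicillin/streptomycin, then given compound at 5 μM final (0.5% DMSO) for 18 h. MTT at 0.5 mg/mL was added for 4–6 h, followed by SDS/HCl lysis buffer overnight. Absorbance was read at 570 nm against a 650 nm reference. Viability was normalized to DMSO as 100%.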
(Tetrazolium dyes change colour on reduction, which living cells bring about.)

Chain of Nuclear factor NF-kappa-B complex (Homo sapiens) (P19838 whole entry, looked up): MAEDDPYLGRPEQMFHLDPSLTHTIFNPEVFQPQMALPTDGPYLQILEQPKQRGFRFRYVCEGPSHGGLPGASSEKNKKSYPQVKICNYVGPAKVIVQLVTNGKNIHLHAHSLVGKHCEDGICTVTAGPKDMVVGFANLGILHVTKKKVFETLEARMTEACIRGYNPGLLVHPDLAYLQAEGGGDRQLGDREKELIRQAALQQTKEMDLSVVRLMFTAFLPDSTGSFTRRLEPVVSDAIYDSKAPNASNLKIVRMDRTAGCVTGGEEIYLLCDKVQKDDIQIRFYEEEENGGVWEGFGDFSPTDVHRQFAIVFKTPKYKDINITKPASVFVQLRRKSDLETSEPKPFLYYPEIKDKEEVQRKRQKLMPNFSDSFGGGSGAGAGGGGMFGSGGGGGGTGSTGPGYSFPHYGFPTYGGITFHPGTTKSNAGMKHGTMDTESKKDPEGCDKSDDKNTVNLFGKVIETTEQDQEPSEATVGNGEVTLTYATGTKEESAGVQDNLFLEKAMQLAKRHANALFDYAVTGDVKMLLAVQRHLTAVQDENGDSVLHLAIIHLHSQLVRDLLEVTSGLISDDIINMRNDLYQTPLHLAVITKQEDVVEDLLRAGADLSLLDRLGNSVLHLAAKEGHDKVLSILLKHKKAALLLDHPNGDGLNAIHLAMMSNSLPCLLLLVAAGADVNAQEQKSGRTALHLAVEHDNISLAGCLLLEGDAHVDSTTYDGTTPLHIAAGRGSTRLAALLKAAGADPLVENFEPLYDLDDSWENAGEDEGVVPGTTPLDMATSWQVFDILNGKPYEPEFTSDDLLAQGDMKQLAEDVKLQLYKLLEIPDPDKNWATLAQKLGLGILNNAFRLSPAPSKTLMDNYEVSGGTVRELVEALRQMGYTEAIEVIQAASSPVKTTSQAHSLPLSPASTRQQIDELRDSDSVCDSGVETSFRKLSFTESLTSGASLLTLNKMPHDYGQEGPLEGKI
Chain of Nuclear factor NF-kappa-B complex (Homo sapiens) (Q00653 whole entry, looked up): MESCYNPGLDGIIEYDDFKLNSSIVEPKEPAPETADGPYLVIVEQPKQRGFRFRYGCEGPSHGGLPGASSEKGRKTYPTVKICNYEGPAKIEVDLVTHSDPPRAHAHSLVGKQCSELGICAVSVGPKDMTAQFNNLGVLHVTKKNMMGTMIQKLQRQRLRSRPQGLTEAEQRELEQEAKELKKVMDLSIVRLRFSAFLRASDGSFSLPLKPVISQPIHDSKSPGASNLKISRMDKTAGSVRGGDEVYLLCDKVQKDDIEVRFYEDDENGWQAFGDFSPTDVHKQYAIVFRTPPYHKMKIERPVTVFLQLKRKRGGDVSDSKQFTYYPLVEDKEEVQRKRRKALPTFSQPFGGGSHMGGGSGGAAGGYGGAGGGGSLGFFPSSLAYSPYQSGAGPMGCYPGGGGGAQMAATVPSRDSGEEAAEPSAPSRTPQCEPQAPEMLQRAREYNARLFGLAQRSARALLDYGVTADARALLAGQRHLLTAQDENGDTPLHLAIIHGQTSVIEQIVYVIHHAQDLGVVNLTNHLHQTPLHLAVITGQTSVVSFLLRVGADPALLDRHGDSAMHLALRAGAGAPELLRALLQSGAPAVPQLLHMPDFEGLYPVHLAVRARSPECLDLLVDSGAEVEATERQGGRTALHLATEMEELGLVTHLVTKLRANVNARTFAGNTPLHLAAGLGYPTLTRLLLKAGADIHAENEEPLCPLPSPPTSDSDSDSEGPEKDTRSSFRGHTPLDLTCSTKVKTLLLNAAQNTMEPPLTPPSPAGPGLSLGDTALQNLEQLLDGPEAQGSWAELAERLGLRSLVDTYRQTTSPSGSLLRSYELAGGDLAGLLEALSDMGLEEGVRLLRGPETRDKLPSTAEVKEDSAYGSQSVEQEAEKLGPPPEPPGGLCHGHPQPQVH
Chain of Nuclear factor NF-kappa-B complex (Homo sapiens) (Q04206 whole entry, looked up): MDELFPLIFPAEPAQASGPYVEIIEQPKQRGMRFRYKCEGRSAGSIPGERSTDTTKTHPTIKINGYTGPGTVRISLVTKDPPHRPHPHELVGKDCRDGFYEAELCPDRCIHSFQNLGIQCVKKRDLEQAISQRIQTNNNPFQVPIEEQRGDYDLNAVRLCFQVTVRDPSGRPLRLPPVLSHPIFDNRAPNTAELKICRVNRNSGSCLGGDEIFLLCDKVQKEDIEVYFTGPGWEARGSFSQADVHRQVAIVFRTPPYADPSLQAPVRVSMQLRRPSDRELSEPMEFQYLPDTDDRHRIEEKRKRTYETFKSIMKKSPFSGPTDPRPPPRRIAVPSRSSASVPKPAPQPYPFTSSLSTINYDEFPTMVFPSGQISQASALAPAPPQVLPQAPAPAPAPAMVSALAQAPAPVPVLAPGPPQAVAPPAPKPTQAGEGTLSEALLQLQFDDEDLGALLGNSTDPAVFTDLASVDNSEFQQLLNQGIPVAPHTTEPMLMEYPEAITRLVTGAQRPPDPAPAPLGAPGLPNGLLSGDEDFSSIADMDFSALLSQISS

With `CCSc1sc(NC(=O)c2ccc(S(=O)(=O)N3CCCCC3)cc2)nc1-c1cc(C)ccc1C`, the Activity in data set [1] amounted to 103%.

As to `Cc1ccc(C)c(-c2ccc(NC(=O)c3ccc(S(=O)(=O)N4CCCCC4)cc3)cn2)c1`, in the data set on THP-1, the Activity worked out at 93%.

`CCOC1CCN(S(=O)(=O)c2ccc(C(=O)Nc3nc(-c4cc(C)ccc4C)cs3)cc2)CC1`: the values for the Activity (in data set [1]; in the data set on THP-1) were 201% and 117%, respectively.

For `Cc1cc(C)cc(-c2csc(NC(=O)c3ccc(S(=O)(=O)N4CCCCC4)cc3)n2)c1`, the Activity in data set [1] worked out at 97%; with THP-1 it was 91%.

For `O=C(Nc1nc(-c2cccc3ccccc23)cs1)c1ccc(S(=O)(=O)N2CCCCC2)cc1`, the Activity is 198% in data set [1] and 93% in the data set on THP-1.

With `COc1cc(C(=O)Nc2nc(-c3cc(C)ccc3C)cs2)ccc1S(=O)(=O)N1CCCCC1`, the Activity in data set [1] came to 99%.

Take `Cc1ccc(-c2csc(NC(=O)c3ccc(S(=O)(=O)N4CCCCC4)cc3)n2)cc1C`: in data set [1], the Activity came to 98%.

For the compound `Cc1ccc(C)c(-c2csc(NC(=O)c3ccc(S(=O)(=O)N4CCN(C(=O)OC(C)(C)C)CC4)cc3)n2)c1`, the Activity in data set [1] is 101%; in the data set on THP-1, 132%.

Take `Cc1cccc(-c2csc(NC(=O)c3ccc(S(=O)(=O)N4CCCCC4)cc3)n2)c1C`: the Activity in data set [1] was 179%; with THP-1 it was 103%.

As for `CCCN(CCC)S(=O)(=O)c1ccc(C(=O)Nc2nc(-c3cc(C)ccc3C)cs2)cc1`, the Activity in data set [1] was determined as 167%; in the data set with THP-1, 96%.

Turning to `Cc1ccc(C)c(-c2nc(NC(=O)c3ccc(S(=O)(=O)N4CCCCC4)cc3)sc2Br)c1`, the Activity in data set [1] worked out at 133%; with THP-1, 84%.

As for `Cc1ccc(C)c(-c2csc(NC(=O)c3ccc(S(=O)(=O)N4CCCCC4)cn3)n2)c1`, the figures for the Activity (in data set [1]; in the data set on THP-1) were 99% and 94%, respectively.

`Cc1ccc(C)c(-c2csc(NC(=O)c3ccc(SC4CCCCC4)cc3)n2)c1`: in the data set on THP-1, the Activity came to 85%.

With `CCc1ccc(C)c(-c2csc(NC(=O)c3ccc(S(=O)(=O)N4CCCCC4)cc3)n2)c1`, the figures for the Activity (in data set [1]; with THP-1) were 203% and 102%, respectively.

Take `CCCc1csc(NC(=O)c2ccc(S(=O)(=O)N3CCCCC3)cc2)n1`: the Activity in the data set with THP-1 is listed as 115%.

In the case of `CCCC#Cc1sc(NC(=O)c2ccc(S(=O)(=O)N3CCCCC3)cc2)nc1-c1cc(C)ccc1Br`, the Activity in data set [1] turned out to be 202%; in the data set with THP-1, 95%.

For `Cc1ccc(C)c(-c2csc(N(C)C(=O)c3ccc(S(=O)(=O)N4CCCCC4)cc3)n2)c1`, the Activity was 101% in data set [1] and 97% with THP-1.

For the compound `CC(=O)N1CCN(S(=O)(=O)c2ccc(C(=O)Nc3nc(-c4cc(C)ccc4C)cs3)cc2)CC1`, the values for the Activity (in data set [1]; with THP-1) were 101% and 114%, respectively.

Consider `Cc1ccccc1-c1csc(NC(=O)c2ccc(S(=O)(=O)N3CCCCC3)cc2)n1`, for which the Activity in the data set on THP-1 came out at 98%.

As for `Cc1ccc(C)c(-c2csc(NC(=O)c3ccc(S(=O)(=O)N4CCCCC4)nc3)n2)c1`, the Activity with THP-1 turned out to be 89%.

As for `Cc1ccc(C)c(-c2csc(NC(=O)c3ccc(C(=O)N4CCCCC4)cc3)n2)c1`, the Activity was found to be 99% in data set [1] and 88% with THP-1.

`CCCN1CCN(S(=O)(=O)c2ccc(C(=O)Nc3nc(-c4cc(C)ccc4C)cs3)cc2)CC1`: in the data set on THP-1, the Activity is on record as 80%.

With `Cc1ccc(C)c(-c2nc(NC(=O)c3ccc(S(=O)(=O)N4CCCCC4)cc3)sc2N2CCCCC2)c1`, the Activity in data set [1] was determined as 99%; in the data set with THP-1, 89%.

`Cc1ccc(Br)cc1-c1csc(NC(=O)c2ccc(S(=O)(=O)N3CCCCC3)cc2)n1`: the figures for the Activity (in data set [1]; with THP-1) were 207% and 91%, respectively.

Take `CC(C)(C)Cc1csc(NC(=O)c2ccc(S(=O)(=O)N3CCCCC3)cc2)n1`: the Activity came out at 101% in data set [1] and 116% with THP-1.

Consider `Cc1ccc(C)c(-c2ccc(NC(=O)c3ccc(S(=O)(=O)N4CCCCC4)cc3)nc2)c1`, for which the Activity with THP-1 worked out at 93%.

Turning to `CCOc1sc(NC(=O)c2ccc(S(=O)(=O)N3CCCCC3)cc2)nc1-c1cc(C)ccc1C`, the Activity in data set [1] amounted to 102%; in the data set with THP-1, 104%.

For the compound `Cc1ccc(C)c(-c2csc(NC(=O)c3ccc(S(=O)(=O)N4CCCCC4)c(Br)c3)n2)c1`, the Activity in data set [1] turned out to be 209%; in the data set on THP-1, 90%.

With `Cc1ccc(C)c(-c2csc(NC(=O)c3ccc(S(=O)(=O)N4CCCCC4)c(Cl)c3)n2)c1`, the Activity in data set [1] came to 223%; in the data set with THP-1, 88%.

In the case of `C#CCN(C(=O)c1ccc(S(=O)(=O)N2CCCCC2)cc1)c1nc(-c2cc(C)ccc2C)cs1`, the Activity with THP-1 worked out at 102%.

Take `Cc1ccc(C)c(-c2csc(NCc3ccc(S(=O)(=O)N4CCCCC4)cc3)n2)c1`: the Activity stood at 99% in data set [1] and 85% with THP-1.

Turning to `CC(C)(C)c1csc(NC(=O)c2ccc(S(=O)(=O)N3CCCCC3)cc2)n1`, the Activity in data set [1] was determined as 99%; with THP-1, 113%.

Turning to `Cc1ccc(C)c(-c2cnc(NC(=O)c3ccc(S(=O)(=O)N4CCCCC4)cc3)s2)c1`, the figures for the Activity (in data set [1]; in the data set with THP-1) were 99% and 101%, respectively.

For `Cc1cccc(-c2csc(NC(=O)c3ccc(S(=O)(=O)N4CCCCC4)cc3)n2)c1`, the Activity with THP-1 turned out to be 98%.

`CCN(CC)c1sc(NC(=O)c2ccc(S(=O)(=O)N3CCCCC3)cc2)nc1-c1cc(C)ccc1C`: the Activity in data set [1] is 99%; with THP-1, 94%.

With `CCCC#Cc1sc(NC(=O)c2ccc(S(=O)(=O)N3CCC(CCC)CC3)cc2)nc1-c1cc(C)ccc1Br`, the values for the Activity (in data set [1]; in the data set with THP-1) were 111% and 97%, respectively.

For the compound `Cc1ccc(C)c(-c2c[nH]c(NC(=O)c3ccc(S(=O)(=O)N4CCCCC4)cc3)n2)c1`, the Activity in data set [1] amounted to 99%; in the data set with THP-1, 51%.

For `Cc1ccc(C)c(-c2nnc(NC(=O)c3ccc(S(=O)(=O)N4CCCCC4)cc3)s2)c1`, the Activity with THP-1 came out at 90%.

`COc1cc(S(=O)(=O)N2CCCCC2)ccc1C(=O)Nc1nc(-c2cc(C)ccc2C)cs1`: the Activity in data set [1] was determined as 99%.

In the case of `Cc1ccc(C)c(-c2nc(NC(=O)c3ccc(S(=O)(=O)N4CCCCC4)cc3)sc2C)c1`, the Activity in data set [1] worked out at 159%; with THP-1, 97%.

For the compound `Cc1ccc2c(c1)-c1nc(NC(=O)c3ccc(S(=O)(=O)N4CCCCC4)cc3)sc1C2`, the results for the Activity (in data set [1]; with THP-1) were 109% and 89%, respectively.

`CCN(c1ccccc1)S(=O)(=O)c1ccc(C(=O)Nc2nc(-c3cc(C)ccc3C)cs2)cc1`: the Activity amounted to 105% in data set [1] and 81% with THP-1.

On to `Cc1ccc(C)c(-c2nc(NC(=O)c3ccc(S(=O)(=O)N4CCCCC4)cc3)sc2-c2ccccc2)c1`, for which the Activity in data set [1] stood at 99%.

For the compound `Cc1ccc(C)c(-c2csc(NC(=O)c3cccc(C(=O)N4CCCCC4)c3)n2)c1`, in the data set on THP-1, the Activity is on record as 88%.

In the case of `Cc1ccc(C)c(-c2csc(NS(=O)(=O)c3ccc(C(=O)N4CCCCC4)cc3)n2)c1`, the Activity was determined as 103% in data set [1] and 69% in the data set with THP-1.

Turning to `Cc1ccc(C)c(-c2csc(NC(=O)c3ccc(S(=O)(=O)NC4CCCCC4)cc3)n2)c1`, in the data set with THP-1, the Activity amounted to 91%.

`CCCCN(CCCC)S(=O)(=O)c1ccc(C(=O)Nc2nc(-c3cc(C)ccc3C)cs2)cc1`: the Activity in data set [1] was found to be 102%.

On to `Cc1ccc(C)c(-c2csc(NC(=O)c3ccc(S(=O)(=O)N4CCCCC4)c([N+](=O)[O-])c3)n2)c1`, for which the Activity in data set [1] is 115%; in the data set with THP-1 it was 93%.

Take `Cc1ccc(-c2csc(NC(=O)c3ccc(S(=O)(=O)N4CCCCC4)cc3)n2)c(C)c1`: the Activity in data set [1] turned out to be 98%; in the data set with THP-1, 102%.

Consider `CCc1csc(NC(=O)c2ccc(S(=O)(=O)N3CCCCC3)cc2)n1`, for which, in the data set with THP-1, the Activity came to 120%.

On to `C#Cc1ccc(C)c(-c2csc(NC(=O)c3ccc(S(=O)(=O)N4CCCCC4)cc3)n2)c1`, for which the Activity was 101% in data set [1] and 92% in the data set on THP-1.

For the compound `CCCC1CCN(S(=O)(=O)c2ccc(C(=O)Nc3nc(-c4cc(C)ccc4Br)cs3)cc2)CC1`, the Activity was 191% in data set [1] and 97% in the data set with THP-1.

With `Cc1cccc(C)c1-c1csc(NC(=O)c2ccc(S(=O)(=O)N3CCCCC3)cc2)n1`, the Activity came to 185% in data set [1] and 100% with THP-1.

In the case of `CCc1sc(NC(=O)c2ccc(S(=O)(=O)N3CCCCC3)cc2)nc1-c1cc(C)ccc1C`, the Activity is 179% in data set [1] and 104% in the data set with THP-1.

Consider `Cc1csc(NC(=O)c2ccc(S(=O)(=O)N3CCCCC3)cc2)n1`, for which, in the data set on THP-1, the Activity stood at 108%.

On to `CCCC#Cc1sc(NC(=O)c2ccc(S(=O)(=O)N3CCC(CCC)CC3)cc2)nc1-c1cc(C)ccc1C`, for which the results for the Activity (in data set [1]; in the data set on THP-1) were 112% and 102%, respectively.

Consider `CCC#Cc1sc(NC(=O)c2ccc(S(=O)(=O)N3CCCCC3)cc2)nc1-c1cc(C)ccc1C`, for which the Activity in data set [1] is 264%; with THP-1, 103%.

For the compound `Cc1ccc(C)c(-c2csc(NC(=O)c3ccc(S(=O)(=O)N4CCCCC4)cc3Br)n2)c1`, the results for the Activity (in data set [1]; in the data set with THP-1) were 120% and 96%, respectively.

Regarding `Cc1ccc(C)c(-c2cccc(NC(=O)c3ccc(S(=O)(=O)N4CCCCC4)cc3)n2)c1`, the Activity in the data set with THP-1 stood at 94%.

For the compound `Cc1ccc(C)c(-c2csc(NC(=O)c3ccc(S(=O)(=O)C4CCCCC4)cc3)n2)c1`, in the data set with THP-1, the Activity worked out at 82%.

For `Cc1ccc(C)c(-c2nc(NC(=O)c3ccc(S(=O)(=O)N4CCCCC4)cc3)sc2-c2ccco2)c1`, the Activity with THP-1 is listed as 106%.
